# Results from ChEMBL document CHEMBL4257473, “Design, synthesis and antibacterial evaluation of a polycationic calix[4]arene derivative alone and in combination with antibiotics” (Medchemcomm, 2018).
# Legend:
# Assay type in all cases: functional
# [1] = test system: Staphylococcus aureus; assay: Antibacterial activity against Staphylococcus aureus ATCC 6538 after 24 hrs by microbroth dilution method; details: ATCC 6538, 24 h
# In short: (§1)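 Broth microdilution per NCCLS guidelines in Mueller Hinton broth, from overnight cultures. Final inoculum 5×10^5 CFU mL⁻¹. Calixarene tested at 1–1024 μg mL⁻¹, ofloxacin 0.06–2048, chloramphenicol 1–2048, tetracycline 0.03–128 μg mL⁻¹. Plates incubated 37 °C for 24 h. MIC is the lowest concentration with no visible growth. Triplicate, with growth control, and modal value reported.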
# [2] = test system: Staphylococcus epidermidis; assay: Antibacterial activity against Staphylococcus epidermidis ATCC 35984 after 24 hrs by microbroth dilution method; details: ATCC 35984, 24 h
# In short: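 Broth microdilution per NCCLS guidelines in Mueller Hinton broth, overnight culture inoculated at final 5×10^5 CFU mL⁻¹. Calixarene tested at 1-1024 µg mL⁻¹. Incubation 37 °C for 24 h. MIC taken as the lowest concentration with no visible growth. Growth control included, triplicate runs, modal value reported.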
# [3] = test system: Staphylococcus epidermidis; assay: Antibacterial activity against methicillin-resistant Staphylococcus epidermidis 57 after 24 hrs by microbroth dilution method; details: Staphylococcus epidermidis, 57, 24 h; in short: as §1
# [4] = test system: Staphylococcus aureus; assay: Antibacterial activity against methicillin-resistant Staphylococcus aureus 15 after 24 hrs by microbroth dilution method; details: Staphylococcus aureus, 15, 24 h; in short: as §1
# [5] = test system: Staphylococcus aureus; assay: Bactericidal activity against methicillin-resistant Staphylococcus aureus 15 incubated for 24 hrs followed by replating on Mueller hinton agar plates and measured after 24 hrs; details: Staphylococcus aureus, 15, 24 h
# In short: (§2)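 MBC follows the broth microdilution MIC step (MHB, 5×10^5 CFU mL⁻¹, 37 °C, 24 h). 15 µL from every clear MIC well is seeded onto Mueller Hinton agar and incubated 37 °C for 24 h. MBC is the lowest concentration giving no growth. At least three replicates, and modal value reported.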
# [6] = test system: Pseudomonas aeruginosa; assay: Bactericidal activity against Pseudomonas aeruginosa ATCC 9027 incubated for 24 hrs followed by replating on Mueller hinton agar plates and measured after 24 hrs; details: ATCC 9027, 24 h
# In short: (§3)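 MBC follows a broth microdilution MIC run (Mueller Hinton broth, 5×10^5 CFU mL⁻¹, 37 °C, 24 h). 15 µL from every clear well is seeded onto Mueller Hinton agar and incubated at 37 °C for 24 h. MBC is the lowest concentration giving no growth. At least three replicates, modal result used.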
# [7] = test system: Pseudomonas aeruginosa; assay: Antibacterial activity against Pseudomonas aeruginosa isolate 1 after 24 hrs by microbroth dilution method; details: isolate 1, 24 h; in short: as §1
# [8] = test system: Staphylococcus aureus; assay: Bactericidal activity against Staphylococcus aureus ATCC 6538 incubated for 24 hrs followed by replating on Mueller hinton agar plates and measured after 24 hrs; details: ATCC 6538, 24 h; in short: as §2
# [9] = test system: Staphylococcus epidermidis; assay: Bactericidal activity against Staphylococcus epidermidis ATCC 35984 incubated for 24 hrs followed by replating on Mueller hinton agar plates and measured after 24 hrs; details: ATCC 35984, 24 h; in short: as §2
# [10] = test system: Pseudomonas aeruginosa; assay: Bactericidal activity against Pseudomonas aeruginosa isolate 1 incubated for 24 hrs followed by replating on Mueller hinton agar plates and measured after 24 hrs; details: isolate 1, 24 h; in short: as §3
# [11] = test system: Staphylococcus epidermidis; assay: Bactericidal activity against methicillin-resistant Staphylococcus epidermidis 57 incubated for 24 hrs followed by replating on Mueller hinton agar plates and measured after 24 hrs; details: Staphylococcus epidermidis, 57, 24 h; in short: as §2
# [12] = test system: Staphylococcus aureus; assay: Antibacterial activity against methicillin-resistant Staphylococcus aureus 15 assessed as FIC index after overnight incubation in presence of tetracycline by checkerboard assay
# In short: (§4)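 Checkerboard combinations of calixarene with antibiotic, each at final concentrations from 2 to 0.015 × its MIC, giving 64 combinations per plate. Inoculum prepared in MHB, final 5×10^5 CFU mL⁻¹. Incubated overnight at 37 °C. Fractional inhibitory concentration index calculated from the combination MICs.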
# [13] = test system: Staphylococcus epidermidis; assay: Antibacterial activity against methicillin-resistant Staphylococcus epidermidis 57 assessed as FIC index after overnight incubation in presence of ofloxacin by checkerboard assay; in short: as §4
# [14] = test system: Pseudomonas aeruginosa; assay: Antibacterial activity against Pseudomonas aeruginosa ATCC 9027 assessed as FIC index after overnight incubation in presence of tetracycline by checkerboard assay; in short: as §4
# [15] = test system: Staphylococcus aureus; assay: Antibacterial activity against Staphylococcus aureus ATCC 6538 assessed as FIC index after overnight incubation in presence of ofloxacin by checkerboard assay
# In short: (§5)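 Checkerboard combination of the calixarene with each antibiotic, each agent at final 2 to 0.015 times its MIC, giving 64 combinations. Inoculum prepared in Mueller Hinton broth and added at final 5×10^5 CFU mL⁻¹. Plates incubated overnight at 37 °C, then FICI calculated from the combination MICs.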
# [16] = test system: Staphylococcus epidermidis; assay: Potency index, ratio of ofloxacin MBC to test compound MBC for Staphylococcus epidermidis 57
# [17] = test system: Pseudomonas aeruginosa; assay: Potency index, ratio of ofloxacin MBC to test compound MBC for Pseudomonas aeruginosa isolate 1
# [18] = test system: Staphylococcus aureus; assay: Antibacterial activity against methicillin-resistant Staphylococcus aureus 15 assessed as FIC index after overnight incubation in presence of ofloxacin by checkerboard assay; in short: as §4
# [19] = test system: Pseudomonas aeruginosa; assay: Antibacterial activity against Pseudomonas aeruginosa isolate 1 assessed as FIC index after overnight incubation in presence of chloramphenicol by checkerboard assay; in short: as §5
# [20] = test system: Staphylococcus epidermidis; assay: Potency index, ratio of chloramphenicol MBC to test compound MBC for Staphylococcus epidermidis ATCC 35984
# [21] = test system: Staphylococcus aureus; assay: Potency index, ratio of chloramphenicol MIC to test compound MIC for methicillin-resistant Staphylococcus aureus 15
# [22] = test system: Staphylococcus epidermidis; assay: Potency index, ratio of chloramphenicol MIC to test compound MIC for Staphylococcus epidermidis ATCC 35984
# [23] = test system: Staphylococcus aureus; assay: Antibacterial activity against Staphylococcus aureus ATCC 6538 assessed as FIC index after overnight incubation in presence of chloramphenicol by checkerboard assay; in short: as §5
# [24] = test system: Staphylococcus epidermidis; assay: Antibacterial activity against Staphylococcus epidermidis ATCC 35984 assessed as FIC index after overnight incubation in presence of chloramphenicol by checkerboard assay; in short: as §4
# [25] = test system: Staphylococcus epidermidis; assay: Potency index, ratio of chloramphenicol MBC to test compound MBC for Staphylococcus epidermidis 57
# [26] = test system: Staphylococcus epidermidis; assay: Potency index, ratio of ofloxacin MIC to test compound MIC for Staphylococcus epidermidis 57
# [27] = test system: Pseudomonas aeruginosa; assay: Antibacterial activity against Pseudomonas aeruginosa isolate 1 assessed as FIC index after overnight incubation in presence of tetracycline by checkerboard assay; in short: as §5
# [28] = test system: Pseudomonas aeruginosa; assay: Antibacterial activity against Pseudomonas aeruginosa ATCC 9027 assessed as FIC index after overnight incubation in presence of chloramphenicol by checkerboard assay; in short: as §5
# [29] = test system: Pseudomonas aeruginosa; assay: Antibacterial activity against Pseudomonas aeruginosa ATCC 9027 assessed as FIC index after overnight incubation in presence of ofloxacin by checkerboard assay; in short: as §5
# [30] = test system: Staphylococcus epidermidis; assay: Antibacterial activity against methicillin-resistant Staphylococcus epidermidis 57 assessed as FIC index after overnight incubation in presence of tetracycline by checkerboard assay; in short: as §4
# [31] = test system: Staphylococcus aureus; assay: Antibacterial activity against Staphylococcus aureus ATCC 6538 assessed as FIC index after overnight incubation in presence of tetracycline by checkerboard assay; in short: as §5
# [32] = test system: Pseudomonas aeruginosa; assay: Antibacterial activity against Pseudomonas aeruginosa isolate 1 assessed as FIC index after overnight incubation in presence of ofloxacin by checkerboard assay; in short: as §5
# [33] = test system: Pseudomonas aeruginosa; assay: Potency index, ratio of chloramphenicol MBC to test compound MBC for Pseudomonas aeruginosa isolate 1
# [34] = test system: Pseudomonas aeruginosa; assay: Potency index, ratio of chloramphenicol MIC to test compound MIC for Pseudomonas aeruginosa isolate 1
# [35] = test system: Staphylococcus epidermidis; assay: Antibacterial activity against Staphylococcus epidermidis ATCC 35984 assessed as FIC index after overnight incubation in presence of ofloxacin by checkerboard assay; in short: as §5
# [36] = test system: Staphylococcus aureus; assay: Potency index, ratio of chloramphenicol MBC to test compound MBC for methicillin-resistant Staphylococcus aureus 15
# [37] = test system: Staphylococcus epidermidis; assay: Potency index, ratio of chloramphenicol MIC to test compound MIC for Staphylococcus epidermidis 57
# [38] = test system: Pseudomonas aeruginosa; assay: Antibacterial activity against Pseudomonas aeruginosa ATCC 9027 after 24 hrs by microbroth dilution method; details: ATCC 9027, 24 h; in short: as §1
structure (smiles),measurement,setting,value
CC1COc2c(N3CCN(C)CC3)c(F)cc3c(=O)c(C(=O)O)cn1c23 (stereo not drawn) [OFLOXACIN],MIC,[1],0.25 µg/mL
same,MIC,[2],0.25 µg/mL
same,MIC,[3],512 µg/mL
same,MIC,[4],512 µg/mL
same,MBC,[5],> 2050 µg/mL
same,MBC,[6],2 µg/mL
same,MIC,[7],256 µg/mL
same,MBC,[8],0.5 µg/mL
same,MBC,[9],0.5 µg/mL
same,MBC,[10],512 µg/mL
same,MBC,[11],> 2050 µg/mL
CCCOc1c2cc(C[N+](C)(CCO)CCO)cc1Cc1cc(C[N+](C)(CCO)CCO)cc(c1OCCC)Cc1cc(C[N+](C)(CCO)CCO)cc(c1OCCC)Cc1cc(C[N+](C)(CCO)CCO)cc(c1OCCC)C2.[Cl-].[Cl-].[Cl-].[Cl-],fractional inhibitory concentration index (FICI),[12],1.03
same,fractional inhibitory concentration index (FICI),[13],1
same,fractional inhibitory concentration index (FICI),[14],1.06
same,fractional inhibitory concentration index (FICI),[15],1.25
same,Ratio,[16],262
same,Ratio,[17],2
same,fractional inhibitory concentration index (FICI),[18],1
same,fractional inhibitory concentration index (FICI),[19],0.53
same,Ratio,[20],16
same,Ratio,[21],2
same,MIC,[1],4 µg/mL
same,Ratio,[22],4
same,fractional inhibitory concentration index (FICI),[23],1.12
same,fractional inhibitory concentration index (FICI),[24],1.03
same,MIC,[2],4 µg/mL
same,Ratio,[25],32
same,Ratio,[26],131
same,MIC,[3],4 µg/mL
same,fractional inhibitory concentration index (FICI),[27],0.56
same,fractional inhibitory concentration index (FICI),[28],0.62
same,MIC,[4],4 µg/mL
same,fractional inhibitory concentration index (FICI),[29],1.06
same,MBC,[5],8 µg/mL
same,fractional inhibitory concentration index (FICI),[30],1.03
same,MBC,[6],256 µg/mL
same,fractional inhibitory concentration index (FICI),[31],1.48
same,fractional inhibitory concentration index (FICI),[32],0.62
same,Ratio,[33],4
same,Ratio,[34],2
same,fractional inhibitory concentration index (FICI),[35],1.25
same,MIC,[7],256 µg/mL
same,Ratio,[36],16
same,Ratio,[37],2
same,MBC,[8],8 µg/mL
same,MBC,[9],8 µg/mL
same,MBC,[10],256 µg/mL
same,MIC,[38],128 µg/mL
same,MBC,[11],8 µg/mL
CN(C)[C@@H]1C(O)=C(C(N)=O)C(=O)[C@@]2(O)C(O)=C3C(=O)c4c(O)cccc4[C@@](C)(O)[C@H]3C[C@@H]12 [TETRACYCLINE],MIC,[1],0.125 µg/mL
same,MIC,[2],0.5 µg/mL
same,MIC,[3],1 µg/mL
same,MIC,[4],1 µg/mL
same,MBC,[5],16 µg/mL
same,MBC,[6],32 µg/mL
same,MIC,[7],16 µg/mL
same,MBC,[8],4 µg/mL
same,MBC,[9],8 µg/mL
same,MBC,[10],32 µg/mL
same,MIC,[38],16 µg/mL
same,MBC,[11],16 µg/mL
O=C(N[C@H](CO)[C@H](O)c1ccc([N+](=O)[O-])cc1)C(Cl)Cl [CHLORAMPHENICOL],MIC,[1],4 µg/mL
same,MIC,[2],16 µg/mL
same,MIC,[3],8 µg/mL
same,MIC,[4],8 µg/mL
same,MBC,[5],128 µg/mL
same,MBC,[6],128 µg/mL
same,MIC,[7],512 µg/mL
same,MBC,[8],8 µg/mL
same,MBC,[9],128 µg/mL
same,MBC,[10],1020 µg/mL
same,MIC,[38],64 µg/mL
same,MBC,[11],256 µg/mL
